This is an account of results in PMC5422321 (Drug Design, Development and Therapy, 2017).

One may read the IC50 as the concentration that inhibits the measured activity by half. A high value points to a need for much substance.

Each structure is given as a SMILES string. Values joined by “and” are separate entries in the source; they are usually repeats but may differ in a detail not shown here. Identical values can stand only once. Like-named read-outs stand apart in the source and are kept apart here.

The subject of test [1] is α-tubulin acetylation in PC-3 cells. Nature of the test: Western blot of acetylated α-tubulin in PC-3 cells. In kind it is cell-based, human. To be noted: 18 h. An outline of the steps: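 PC-3 cells seeded overnight in complete medium, then treated 18 h with test compound (10 doses, threefold dilution). Washed with PBS and lysed in 1× SDS sample buffer. Lysates resolved on 12% Bis-Tris SDS-PAGE and transferred to nitrocellulose. Blocked 1 h in 3% nonfat milk, probed overnight with anti-acetyl-tubulin and a fluorescent secondary, scanned, then reprobed for total α-tubulin. One of three experiments shown.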
Background: Immunoblotting shows a protein as a band on a membrane.

For test [2], the system named is 11 HDACs. Nature of the test: HDAC biochemical assay, panel statements. To be noted: up to 10 µM dose.
Test [3] addresses HDAC4 (Homo sapiens, UniProt P56524). Nature of the test: HDAC biochemical assay.
Test [4] has as its target HDAC1 (Homo sapiens, UniProt Q13547). The test can be described thus: HDAC biochemical assay.
Test [5] has as its target T1, HDAC10 (Homo sapiens, UniProt Q969S8).
T1 sequence (Q969S8 1-669): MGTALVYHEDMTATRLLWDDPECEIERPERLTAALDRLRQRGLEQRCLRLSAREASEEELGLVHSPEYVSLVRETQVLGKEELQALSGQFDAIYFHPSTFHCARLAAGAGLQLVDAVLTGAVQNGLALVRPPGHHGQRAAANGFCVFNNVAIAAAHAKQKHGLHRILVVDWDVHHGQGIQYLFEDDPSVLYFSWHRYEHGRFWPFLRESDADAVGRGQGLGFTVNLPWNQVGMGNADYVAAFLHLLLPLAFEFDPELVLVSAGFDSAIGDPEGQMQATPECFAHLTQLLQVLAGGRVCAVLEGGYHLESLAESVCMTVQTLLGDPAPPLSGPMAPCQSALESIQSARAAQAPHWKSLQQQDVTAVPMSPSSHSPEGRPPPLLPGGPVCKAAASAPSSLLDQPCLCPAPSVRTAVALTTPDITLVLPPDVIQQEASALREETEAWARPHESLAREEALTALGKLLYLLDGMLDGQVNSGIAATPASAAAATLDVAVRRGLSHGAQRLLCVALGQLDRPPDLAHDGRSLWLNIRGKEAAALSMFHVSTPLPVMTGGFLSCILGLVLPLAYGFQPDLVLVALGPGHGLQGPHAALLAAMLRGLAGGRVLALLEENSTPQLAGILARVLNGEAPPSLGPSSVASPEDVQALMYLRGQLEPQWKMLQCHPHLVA
Nature of the test: HDAC biochemical assay.

Test [6] concerns several HDAC subtypes. The test can be described thus: Primary screening at 10 µM in HDAC enzymatic assay. In kind it is biochemical. To be noted: 10 µM of compound. An outline of the steps:
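Recombinant HDACs run with fluorogenic AMC peptides: RHKKAc-AMC for HDAC1, 2, 3, 6, 10 and 11; RHKAcKAc-AMC for HDAC8; acetyl-Lys(trifluoroacetyl)-AMC for HDAC4, 5, 7 and 9. Substrate then added; developer digests deacetylated product; AMC fluorescence read.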

Test [7] concerns the target HDAC3 (Homo sapiens, UniProt O15379). The test can be described thus: HDAC biochemical assay.
The target in test [8] is T2, HDAC7 (Homo sapiens, UniProt Q8WUI4).
T2 sequence (Q8WUI4 1-952): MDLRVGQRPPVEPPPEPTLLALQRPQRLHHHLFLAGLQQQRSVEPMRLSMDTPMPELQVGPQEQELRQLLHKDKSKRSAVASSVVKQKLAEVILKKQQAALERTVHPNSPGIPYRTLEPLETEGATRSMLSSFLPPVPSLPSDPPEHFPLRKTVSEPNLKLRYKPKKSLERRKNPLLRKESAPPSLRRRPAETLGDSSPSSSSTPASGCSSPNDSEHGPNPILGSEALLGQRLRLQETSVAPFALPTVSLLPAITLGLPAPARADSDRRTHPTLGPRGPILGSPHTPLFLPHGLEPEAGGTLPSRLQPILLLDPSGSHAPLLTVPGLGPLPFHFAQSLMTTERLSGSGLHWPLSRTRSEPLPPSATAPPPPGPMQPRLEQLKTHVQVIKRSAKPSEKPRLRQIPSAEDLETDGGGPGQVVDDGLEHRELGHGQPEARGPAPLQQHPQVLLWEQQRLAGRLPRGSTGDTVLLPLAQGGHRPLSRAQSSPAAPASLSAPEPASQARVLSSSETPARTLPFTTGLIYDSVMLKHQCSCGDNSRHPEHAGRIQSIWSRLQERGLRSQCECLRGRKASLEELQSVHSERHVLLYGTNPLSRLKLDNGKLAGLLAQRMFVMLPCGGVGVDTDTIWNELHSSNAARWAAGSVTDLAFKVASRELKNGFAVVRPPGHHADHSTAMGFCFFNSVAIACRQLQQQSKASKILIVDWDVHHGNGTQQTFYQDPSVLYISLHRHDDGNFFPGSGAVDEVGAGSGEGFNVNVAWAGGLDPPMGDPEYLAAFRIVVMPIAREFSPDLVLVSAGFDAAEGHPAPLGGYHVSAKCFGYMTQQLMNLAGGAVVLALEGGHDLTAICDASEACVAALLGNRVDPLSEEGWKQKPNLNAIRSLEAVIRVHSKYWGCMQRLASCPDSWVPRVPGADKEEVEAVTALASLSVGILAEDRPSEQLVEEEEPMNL
The test can be described thus: HDAC biochemical assay.

Test [9] addresses T3, HDAC8 (Homo sapiens, UniProt Q9BY41).
T3 sequence (Q9BY41 1-377): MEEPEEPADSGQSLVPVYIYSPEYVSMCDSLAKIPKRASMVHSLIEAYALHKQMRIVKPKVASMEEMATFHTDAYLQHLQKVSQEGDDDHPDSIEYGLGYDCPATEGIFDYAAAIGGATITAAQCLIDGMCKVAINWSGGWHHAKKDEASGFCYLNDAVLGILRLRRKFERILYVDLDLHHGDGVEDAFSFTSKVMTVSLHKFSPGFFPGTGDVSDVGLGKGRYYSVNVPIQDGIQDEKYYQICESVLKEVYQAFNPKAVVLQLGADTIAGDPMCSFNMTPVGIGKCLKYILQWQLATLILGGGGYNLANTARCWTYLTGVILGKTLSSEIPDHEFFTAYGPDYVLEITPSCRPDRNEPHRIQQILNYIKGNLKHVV
Nature of the test: HDAC biochemical assay. To be noted: RHKAcKAc-AMC substrate.

For test [10], the system named is histone H3 acetylation in PC-3 cells. The test can be described thus: Western blot of histone H3 acetylation in PC-3 cells. It counts as cell-based, human. To be noted: data not shown.
Test [11] addresses HDAC5 (Homo sapiens, UniProt Q9UQL6). Nature of the test: HDAC biochemical assay.
The target of test [12] is T4, HDAC6 (Homo sapiens, UniProt Q9UBN7).
T4 sequence (Q9UBN7 1-1215): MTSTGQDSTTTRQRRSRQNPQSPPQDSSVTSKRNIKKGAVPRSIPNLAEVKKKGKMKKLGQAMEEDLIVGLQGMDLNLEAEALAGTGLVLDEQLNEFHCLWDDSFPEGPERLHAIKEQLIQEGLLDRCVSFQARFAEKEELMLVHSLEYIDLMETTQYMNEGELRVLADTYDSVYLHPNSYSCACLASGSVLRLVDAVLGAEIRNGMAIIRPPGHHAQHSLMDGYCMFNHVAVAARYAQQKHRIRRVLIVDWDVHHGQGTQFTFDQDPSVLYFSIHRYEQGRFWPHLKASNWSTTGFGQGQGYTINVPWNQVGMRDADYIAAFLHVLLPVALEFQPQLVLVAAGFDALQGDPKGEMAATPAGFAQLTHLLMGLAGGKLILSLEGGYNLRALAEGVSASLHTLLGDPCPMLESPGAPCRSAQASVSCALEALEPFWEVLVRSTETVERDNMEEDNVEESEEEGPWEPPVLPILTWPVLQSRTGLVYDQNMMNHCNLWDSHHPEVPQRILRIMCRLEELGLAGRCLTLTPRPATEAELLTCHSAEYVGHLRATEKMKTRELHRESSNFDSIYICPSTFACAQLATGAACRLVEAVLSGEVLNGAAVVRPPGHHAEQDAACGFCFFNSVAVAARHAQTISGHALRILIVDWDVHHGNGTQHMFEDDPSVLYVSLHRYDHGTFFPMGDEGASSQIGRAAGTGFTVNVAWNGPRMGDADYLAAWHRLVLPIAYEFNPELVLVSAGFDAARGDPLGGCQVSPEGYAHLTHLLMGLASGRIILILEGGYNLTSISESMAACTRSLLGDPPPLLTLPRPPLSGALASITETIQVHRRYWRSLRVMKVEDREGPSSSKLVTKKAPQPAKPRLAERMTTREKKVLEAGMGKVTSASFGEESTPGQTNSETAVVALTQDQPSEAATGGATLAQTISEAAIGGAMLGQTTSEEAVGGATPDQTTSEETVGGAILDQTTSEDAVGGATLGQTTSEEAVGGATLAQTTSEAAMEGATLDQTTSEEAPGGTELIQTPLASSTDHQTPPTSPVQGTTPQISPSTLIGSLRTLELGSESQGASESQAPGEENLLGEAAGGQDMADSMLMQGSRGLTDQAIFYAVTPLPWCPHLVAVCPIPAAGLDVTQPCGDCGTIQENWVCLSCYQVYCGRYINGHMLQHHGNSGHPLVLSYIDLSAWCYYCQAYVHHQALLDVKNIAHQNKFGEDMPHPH
The test can be described thus: HDAC biochemical assay. The following applies: AMC-labeled peptide substrate.

The target of test [13] is HDAC9 (Homo sapiens, UniProt Q9UKV0). Nature of the test: HDAC biochemical assay.
Sequence of HDAC9 (Q9UKV0 whole entry): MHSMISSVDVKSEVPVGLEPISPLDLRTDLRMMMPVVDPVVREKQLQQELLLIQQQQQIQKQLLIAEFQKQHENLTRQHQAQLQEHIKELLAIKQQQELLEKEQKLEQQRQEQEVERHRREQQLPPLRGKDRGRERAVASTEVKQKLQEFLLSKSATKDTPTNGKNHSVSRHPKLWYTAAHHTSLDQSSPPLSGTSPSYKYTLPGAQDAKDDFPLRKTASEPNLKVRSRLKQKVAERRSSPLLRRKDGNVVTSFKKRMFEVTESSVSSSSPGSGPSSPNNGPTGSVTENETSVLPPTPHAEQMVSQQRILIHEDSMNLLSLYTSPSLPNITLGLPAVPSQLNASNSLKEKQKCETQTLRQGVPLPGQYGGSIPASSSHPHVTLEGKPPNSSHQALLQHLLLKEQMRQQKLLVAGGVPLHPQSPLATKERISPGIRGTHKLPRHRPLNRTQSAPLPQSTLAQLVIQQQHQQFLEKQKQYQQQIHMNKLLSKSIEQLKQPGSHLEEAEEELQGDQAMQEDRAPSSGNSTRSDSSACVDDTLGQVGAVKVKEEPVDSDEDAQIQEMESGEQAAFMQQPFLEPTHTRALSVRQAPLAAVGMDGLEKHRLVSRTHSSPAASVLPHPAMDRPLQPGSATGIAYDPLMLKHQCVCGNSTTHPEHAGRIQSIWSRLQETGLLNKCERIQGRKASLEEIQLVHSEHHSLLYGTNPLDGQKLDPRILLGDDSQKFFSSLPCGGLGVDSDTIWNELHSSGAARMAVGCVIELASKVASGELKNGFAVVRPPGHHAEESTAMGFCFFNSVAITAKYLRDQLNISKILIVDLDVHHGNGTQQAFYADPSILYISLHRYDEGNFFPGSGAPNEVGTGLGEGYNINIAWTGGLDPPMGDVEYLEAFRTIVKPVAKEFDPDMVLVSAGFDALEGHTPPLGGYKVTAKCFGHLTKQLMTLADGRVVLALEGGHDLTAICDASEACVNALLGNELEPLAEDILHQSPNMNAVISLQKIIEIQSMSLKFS
Test [14] has as its target T5, HDAC11 (Homo sapiens, UniProt Q96DB2).
T5 sequence (Q96DB2 1-347): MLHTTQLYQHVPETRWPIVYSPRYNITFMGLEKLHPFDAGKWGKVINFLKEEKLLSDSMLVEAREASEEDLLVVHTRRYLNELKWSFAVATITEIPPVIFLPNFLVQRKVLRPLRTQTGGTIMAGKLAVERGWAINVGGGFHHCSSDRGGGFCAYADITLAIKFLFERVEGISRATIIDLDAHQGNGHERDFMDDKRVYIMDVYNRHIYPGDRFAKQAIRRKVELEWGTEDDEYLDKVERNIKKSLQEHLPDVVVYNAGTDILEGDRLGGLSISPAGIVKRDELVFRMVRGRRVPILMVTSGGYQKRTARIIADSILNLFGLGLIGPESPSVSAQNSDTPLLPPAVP
The test can be described thus: HDAC biochemical assay.

Test [15] addresses HDAC2 (Homo sapiens, UniProt Q92769). The test can be described thus: HDAC biochemical assay.

Sequence of HDAC5 (Q9UQL6 whole entry): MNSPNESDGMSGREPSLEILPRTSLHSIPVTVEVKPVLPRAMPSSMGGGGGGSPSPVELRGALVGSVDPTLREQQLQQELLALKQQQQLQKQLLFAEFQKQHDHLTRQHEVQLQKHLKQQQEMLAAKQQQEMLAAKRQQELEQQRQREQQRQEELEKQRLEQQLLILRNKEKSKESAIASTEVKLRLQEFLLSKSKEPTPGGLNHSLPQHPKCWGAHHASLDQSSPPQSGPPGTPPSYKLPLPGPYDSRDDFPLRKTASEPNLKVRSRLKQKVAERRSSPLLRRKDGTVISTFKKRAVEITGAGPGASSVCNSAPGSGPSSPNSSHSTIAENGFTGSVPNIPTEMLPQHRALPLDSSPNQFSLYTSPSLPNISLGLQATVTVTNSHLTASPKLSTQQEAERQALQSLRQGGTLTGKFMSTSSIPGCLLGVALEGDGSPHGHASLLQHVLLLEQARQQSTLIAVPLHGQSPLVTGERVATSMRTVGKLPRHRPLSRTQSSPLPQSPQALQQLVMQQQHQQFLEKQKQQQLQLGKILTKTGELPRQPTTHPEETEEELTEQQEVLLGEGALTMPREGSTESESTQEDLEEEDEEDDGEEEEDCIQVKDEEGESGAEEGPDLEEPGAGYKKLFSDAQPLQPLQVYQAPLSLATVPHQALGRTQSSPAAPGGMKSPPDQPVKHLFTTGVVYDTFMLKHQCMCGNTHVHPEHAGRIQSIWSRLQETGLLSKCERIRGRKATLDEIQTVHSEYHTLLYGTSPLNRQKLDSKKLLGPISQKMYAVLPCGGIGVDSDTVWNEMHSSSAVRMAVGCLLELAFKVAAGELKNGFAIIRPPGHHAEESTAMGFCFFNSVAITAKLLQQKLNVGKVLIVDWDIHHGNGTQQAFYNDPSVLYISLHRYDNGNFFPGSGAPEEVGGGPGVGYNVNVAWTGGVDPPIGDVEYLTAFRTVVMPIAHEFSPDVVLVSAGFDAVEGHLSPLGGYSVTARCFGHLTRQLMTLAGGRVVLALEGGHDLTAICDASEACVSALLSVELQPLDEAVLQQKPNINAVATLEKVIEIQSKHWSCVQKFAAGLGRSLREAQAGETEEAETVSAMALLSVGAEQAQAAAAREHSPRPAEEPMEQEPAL
Sequence of HDAC2 (Q92769 whole entry): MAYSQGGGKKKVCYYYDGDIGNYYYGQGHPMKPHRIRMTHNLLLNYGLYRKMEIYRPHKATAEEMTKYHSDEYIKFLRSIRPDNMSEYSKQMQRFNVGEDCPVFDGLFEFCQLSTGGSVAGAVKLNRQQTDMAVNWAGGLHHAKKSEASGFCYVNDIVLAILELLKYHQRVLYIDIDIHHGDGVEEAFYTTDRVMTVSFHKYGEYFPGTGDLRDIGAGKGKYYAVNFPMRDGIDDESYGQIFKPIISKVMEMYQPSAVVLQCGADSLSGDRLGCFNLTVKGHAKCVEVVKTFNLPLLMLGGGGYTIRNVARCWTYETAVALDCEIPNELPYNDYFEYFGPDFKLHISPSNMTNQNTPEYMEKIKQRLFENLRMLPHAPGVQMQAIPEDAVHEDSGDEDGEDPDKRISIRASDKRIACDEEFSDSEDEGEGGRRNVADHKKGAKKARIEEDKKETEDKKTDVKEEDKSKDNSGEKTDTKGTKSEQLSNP
Sequence of HDAC1 (Q13547 whole entry): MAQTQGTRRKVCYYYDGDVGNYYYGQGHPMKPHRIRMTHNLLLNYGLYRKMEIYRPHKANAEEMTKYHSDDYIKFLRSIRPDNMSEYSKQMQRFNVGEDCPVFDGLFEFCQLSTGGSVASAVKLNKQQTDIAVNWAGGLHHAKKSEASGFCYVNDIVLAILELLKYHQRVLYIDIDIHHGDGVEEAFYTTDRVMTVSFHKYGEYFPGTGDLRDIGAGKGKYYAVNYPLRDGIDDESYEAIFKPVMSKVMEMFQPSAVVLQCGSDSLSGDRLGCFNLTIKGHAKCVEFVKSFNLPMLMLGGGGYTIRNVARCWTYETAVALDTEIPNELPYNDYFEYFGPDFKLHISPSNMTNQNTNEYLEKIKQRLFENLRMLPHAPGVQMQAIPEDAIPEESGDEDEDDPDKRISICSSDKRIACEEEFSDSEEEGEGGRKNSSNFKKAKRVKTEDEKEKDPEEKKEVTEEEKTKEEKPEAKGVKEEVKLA
Sequence of HDAC4 (P56524 whole entry): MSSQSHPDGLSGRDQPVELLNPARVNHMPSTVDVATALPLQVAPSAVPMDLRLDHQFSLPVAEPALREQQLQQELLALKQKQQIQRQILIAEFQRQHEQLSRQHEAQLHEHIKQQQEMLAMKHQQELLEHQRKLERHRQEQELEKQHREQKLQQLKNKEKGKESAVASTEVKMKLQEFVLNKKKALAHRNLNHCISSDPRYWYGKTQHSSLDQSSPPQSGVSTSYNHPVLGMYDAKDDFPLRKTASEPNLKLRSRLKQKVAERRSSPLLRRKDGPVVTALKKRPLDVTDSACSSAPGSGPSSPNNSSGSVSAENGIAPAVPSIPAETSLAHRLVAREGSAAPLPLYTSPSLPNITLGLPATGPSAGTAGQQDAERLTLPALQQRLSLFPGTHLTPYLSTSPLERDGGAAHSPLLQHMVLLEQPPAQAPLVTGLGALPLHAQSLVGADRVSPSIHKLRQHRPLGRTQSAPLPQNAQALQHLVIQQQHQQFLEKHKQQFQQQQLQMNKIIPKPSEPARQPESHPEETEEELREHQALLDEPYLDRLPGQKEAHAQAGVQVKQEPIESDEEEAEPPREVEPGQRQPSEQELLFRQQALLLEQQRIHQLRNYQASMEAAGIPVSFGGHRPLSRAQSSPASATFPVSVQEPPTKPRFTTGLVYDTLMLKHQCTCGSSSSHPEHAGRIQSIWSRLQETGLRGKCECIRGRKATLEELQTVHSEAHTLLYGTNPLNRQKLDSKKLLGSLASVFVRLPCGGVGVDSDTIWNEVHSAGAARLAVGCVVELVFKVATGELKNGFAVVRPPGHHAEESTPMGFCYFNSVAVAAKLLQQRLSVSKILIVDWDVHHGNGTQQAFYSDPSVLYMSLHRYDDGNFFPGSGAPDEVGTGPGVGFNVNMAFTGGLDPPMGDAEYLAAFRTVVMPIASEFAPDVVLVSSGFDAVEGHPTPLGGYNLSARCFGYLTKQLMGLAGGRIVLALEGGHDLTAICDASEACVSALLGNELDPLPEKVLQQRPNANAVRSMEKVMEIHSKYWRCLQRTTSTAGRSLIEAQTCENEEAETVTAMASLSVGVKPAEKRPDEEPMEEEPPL
Sequence of HDAC3 (O15379 whole entry): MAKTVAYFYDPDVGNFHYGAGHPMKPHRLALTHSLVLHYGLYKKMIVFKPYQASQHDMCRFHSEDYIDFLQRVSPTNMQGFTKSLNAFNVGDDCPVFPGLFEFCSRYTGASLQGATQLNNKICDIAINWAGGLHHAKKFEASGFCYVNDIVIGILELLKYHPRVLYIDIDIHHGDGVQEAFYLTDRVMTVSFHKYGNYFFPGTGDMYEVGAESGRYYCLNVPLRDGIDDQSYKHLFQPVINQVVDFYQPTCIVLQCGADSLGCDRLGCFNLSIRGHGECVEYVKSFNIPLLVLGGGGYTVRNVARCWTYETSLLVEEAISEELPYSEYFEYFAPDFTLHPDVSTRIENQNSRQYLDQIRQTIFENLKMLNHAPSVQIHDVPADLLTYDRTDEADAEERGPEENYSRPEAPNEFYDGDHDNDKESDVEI
Sequence of HDAC3 (Q9Y618 395-489 partner limits assumed): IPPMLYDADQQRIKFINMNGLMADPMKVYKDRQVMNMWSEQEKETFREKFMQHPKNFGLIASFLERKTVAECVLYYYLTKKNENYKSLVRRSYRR

As for `O=C(CCCCCCNC(=O)c1cnc(N(c2ccccc2)c2ccccc2)nc1)NO` [ACY-1215], the “acetylated α-tubulin level” value in test [1] is reported as “significantly increased”.
In the case of `O=c1c2ccccc2[se]n1-c1ccccc1` [Ebselen, 2-phenyl-1,2-benzisoselenazol-3(2H)-one], the “inhibition of the other HDAC subtypes (other than HDAC5, HDAC6, HDAC8, HDAC9)” value in test [2] is on record as “no significant inhibition”. Moreover, the IC50 in test [3] is greater than 10 µM; in test [4], greater than 10 µM; in [5] it was greater than 10 µM; in test [7] it was greater than 10 µM; in test [8], greater than 10 µM; in test [9], 1.2 µM and 1.21 µM. In addition, the IC50 is 3.49 µM in test [11] (HDAC5 IC50, biochemical HDAC assay, acetyl-Lys(trifluoroacetyl)-AMC substrate); 6.99 µM in test [12]; 3.75 µM in [13] (HDAC9 IC50, biochemical HDAC assay, acetyl-Lys(trifluoroacetyl)-AMC substrate); greater than 10 µM in test [14]; greater than 10 µM in [15]. Also, the “inhibition in primary screening” value in [6] was greater than 50%. Also, in [10], the “effect on acetylation/deacetylation of histone H3” value is listed as “not observed”. In addition, in test [1], the “acetylated α-tubulin level” value is given as “not observed”.
Consider `Cc1ccccc1-n1sc2cc(F)ccc2c1=O` [Thr101, 6-Fluoro-2-o-tolylbenzo[d] isothiazol-3(2H)-one], for which the IC50 in [3] was 6.07 µM; in test [4] (HDAC1 IC50, biochemical HDAC assay, AMC-labeled peptide substrate), 3.62 µM; in [5], greater than 10 µM; in [7], 4.24 µM; in test [8] it was 3.43 µM; in [11], 1.57 µM. For the same molecule, the concentration for half-maximal inhibition (IC50) in [12] is 4.14 µM; in [13] it was 3.77 µM; in [14], greater than 10 µM; in [15] it was greater than 10 µM.
